# Results of several laboratories.
# Target: Macrophage-stimulating protein receptor (MST1R, Homo sapiens, UniProt Q04912)
Structure (SMILES),effect on,mode,method,tested at,endpoint,result
CCN(CC)c1ccc(C2=NNC(=O)CC2C)cc1[N+](=O)[O-] (stereo not shown),enzyme activity,inhibitor,,10 µM,remaining activity,106%
COc1cc2c(Nc3ccc(Br)cc3F)ncnc2cc1OCC1CCN(C)CC1,cell-free assay,,,0.5 µM,remaining signal,93.6%
CCCCN(CCCC)C(=O)CN1C[C@@H](c2cc(OC)c3c(c2)OCO3)[C@H](C(=O)O)[C@H]1CC(C)(C)CCC,cell-free assay,,competition with immobilised ligand,1 µM,remaining binding,100%
Cc1cnc(NC2CCOCC2)nc1-n1cnc(C(=O)NC(CN)c2cc(F)cc(Cl)c2)c1 (stereo not shown),enzyme activity,inhibitor,radiometric,1 µM,remaining activity,107%
Cc1[nH]c(/C=C2\C(=O)Nc3ccc(F)cc32)c(C)c1C(=O)N[C@H]1CCN(C(=O)N(C)C)C1,enzyme activity,inhibitor,,1 µM,remaining activity,96%
Cc1noc([C@H]2C[C@@H](c3ccc(C(F)(F)F)cc3)CN(C(=O)N3CCS(=O)(=O)C3)C2)n1,cell-free assay,,competition with immobilised ligand,1 µM,remaining binding,100%
Cc1ccc(C(=O)Nc2ccc(CN3CCN(C)CC3)c(C(F)(F)F)c2)cc1C#Cc1cnc2cccnn12,cell-free assay,,,23.5 nM,remaining signal,100%
CCN(CC)CCNC(=O)c1c(C)[nH]c(/C=C2\C(=O)Nc3ccc(F)cc32)c1C,cell-free assay,,,0.3 µM,inhibition,-3%
CNC(=O)c1cc2c(Oc3ccc(NC(=O)C4(C(=O)Nc5ccc(F)cc5)CC4)cc3)ccnc2cc1OC,enzyme activity,inhibitor,radiometric,1 µM,inhibition,90%
Cn1nc(C(F)(F)F)cc1-c1cnc(N2CCc3cc(S(=O)(=O)Nc4c(F)cc(Cl)cc4F)cc(N4CCCC4=O)c32)nc1,cell-free assay,,competition with immobilised ligand,1 µM,remaining binding,100%
CN1CC(Oc2cnc(C#N)cc2-c2ccn3nc(NC(=O)C4CC4)cc3c2)C1,enzyme activity,inhibitor,,1 µM,inhibition,5%
COc1cc2ncnc(Nc3ccc(Oc4ccccc4)cc3C)c2cc1OC,enzyme activity,inhibitor,,1 µM,inhibition,-3%
c1ccc(CNc2nc(N3CCOc4ccccc43)nc3c2CCCC3)cc1,target engagement in cells,inhibitor,chemoproteomics,20 mM,inhibition,-10.5%
CCN(CC)CCNC(=O)c1c(C)[nH]c(/C=C2\C(=O)Nc3ccc(F)cc32)c1C,enzyme activity,inhibitor,,0.1 µM,remaining activity,97%
Cc1ccc(Nc2nccc(N(C)c3ccc4c(C)n(C)nc4c3)n2)cc1S(N)(=O)=O,cell-free assay,,,0.3 µM,inhibition,-3%
Clc1ccc(Nc2nnc(Cc3ccncc3)c3ccccc23)cc1,cell-free assay,,,0.5 µM,remaining signal,91.6%
O=C(Nc1cnn(-c2csc(C(=O)NC3COC3)c2)c1)Nc1c(F)cccc1Cl,enzyme activity,inhibitor,,5 µM,remaining activity,100%
O=C(N1CCS(=O)(=O)CC1)N1C[C@H](c2ccc(OC(F)(F)F)cc2)C[C@H](c2nc(C3CC3)no2)C1,cell-free assay,,competition with immobilised ligand,1 µM,remaining binding,100%
C=CC(=O)Nc1cc(Nc2nccc(Nc3cc(Cl)c(F)cc3C(C)(C)O)n2)c(OC)cc1N1CC[C@@H](N(C)C)C1,enzyme activity,inhibitor,,1 µM,inhibition,8%
O=C(Nc1cnn(-c2csc(C(=O)NC3COC3)c2)c1)Nc1ccccc1Cl,enzyme activity,inhibitor,,5 µM,remaining activity,108%
CC(=O)c1c(NS(C)(=O)=O)c2cc(-c3ccc(Cl)cc3)c(-c3ccc(Cl)cc3Cl)nc2n(C)c1=O,cell-free assay,,competition with immobilised ligand,1 µM,remaining binding,88%
Nc1ncnc2occ(-c3ccc(NC(=O)Nc4cc(C(F)(F)F)ccc4F)cc3)c12,cell-free assay,,,20 µM,remaining signal,7.4%
O=C(NS(=O)(=O)c1ccc(NCC2CCOCC2)c([N+](=O)[O-])c1)c1ccc(N2CCN(Cc3ccc(C(F)(F)F)cc3-c3ccc(Cl)cc3)CC2)cc1Oc1cnc2[nH]ccc2c1,cell-free assay,,competition with immobilised ligand,1 µM,remaining binding,96%
CNC(=O)c1cc(Oc2ccc(NC(=O)Nc3ccc(Cl)c(C(F)(F)F)c3)cc2)ccn1,cell-free assay,,,10 µM,inhibition,-5%
O=C(Nc1ccc(Oc2ccc(F)cc2)cc1)N1CCc2ncccc2[C@H]1c1ccc(F)cc1,cell-free assay,,competition with immobilised ligand,1 µM,remaining binding,98%
CC(C)(C)c1nc(-c2cccc(NS(=O)(=O)c3c(F)cccc3F)c2F)c(-c2ccnc(N)n2)s1,enzyme activity,inhibitor,radiometric,1 µM,remaining activity,104%
O=C(NCc1ncc(C(F)(F)F)cc1Cl)c1ccc2c(c1)C1(CCS(=O)(=O)CC1)[C@H](C1CC1)N2S(=O)(=O)c1ccc(F)cc1,cell-free assay,,competition with immobilised ligand,1 µM,remaining binding,99%
Oc1cccc(-c2nc(N3CCOCC3)c3oc4ncccc4c3n2)c1,cell-free assay,,,0.5 µM,remaining signal,94.3%
